Laboratory results: ChEMBL document CHEMBL1121890, “Synthesis and antimetastatic properties of steroeoisomeric trycylic bis(dioxopiperazine) analogues in a B16 melanoma model” (1981)
Values joined by “and” are separate entries in the source; they are usually repeats but may differ in a detail not shown here. Identical values can stand only once.

Key:
Assay type in all cases: functional, Mus musculus
B16-F10 [1] = assay: Effect of 100 uM on B16-F10 melanoma cells (experiment 2)
Outline: (§1)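 B16-F10 cells, cultured in vitro for no more than 10 passages, were exposed for 24 h to drug made up as a 1000 μM Me₂SO stock and diluted in medium. Controls were Me₂SO or saline. Cells were scraped, washed and set at 5 × 10⁵/mL in Hanks BSS, and 0.2 mL was given iv by tail vein to male C57Bl/6J mice aged 6–8 weeks. Black lung nodules were counted at 14 days, mean ± SD, ANOVA/Newman–Keuls.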

B16-F10 [2] = assay: Effect of 20 uM on B16-F10 melanoma cells (experiment 2); outline: as §1
B16-F10 [3] = assay: Effect of 2 uM on B16-F10 melanoma cells (experiment 2); outline: as §1
B16-F10 [4] = assay: Effect of 100 uM on B16-F10 melanoma cells (experiment 1); outline: as §1
B16-F10 [5] = assay: Effect of 2 uM on B16-F10 melanoma cells (experiment 1); outline: as §1
B16-F10 [6] = assay: Effect of 20 uM on B16-F10 melanoma cells (experiment 1); outline: as §1

`O=C1CN2CCN3CC(=O)NC(=O)[C@H]3C2C(=O)N1` (some centres not stated) was tested, and the “Mean no. of lung colonies” value (B16-F10 [1]) was 118.9, the “Mean no. of lung colonies” value (B16-F10 [2]) was 96.1 and the “Mean no. of lung colonies” value (B16-F10 [3]) was 52.1.

For `O=C1CN2CCN3CC(=O)NC(=O)[C@@H]3C2C(=O)N1` (some centres not stated), the “Mean no. of lung colonies” value (B16-F10 [4]) was 65.7, the “Mean no. of lung colonies” value (B16-F10 [5]) was 29.1 and the “Mean no. of lung colonies” value (B16-F10 [6]) was 23.3. The “Mean no. of lung colonies” value (B16-F10 [2]) was 50.1 and 50.2 and the “Mean no. of lung colonies” value (B16-F10 [3]) was 39.1.

For `CCOC(=O)CN1CCN(CC(=O)OCC)[C@H]2C(=O)NC(=O)[C@H]21`, the “Mean no. of lung colonies” value (B16-F10 [4]) was 142.5, the “Mean no. of lung colonies” value (B16-F10 [5]) was 159.7 and the “Mean no. of lung colonies” value (B16-F10 [6]) was 160.7.

In the case of `CCOC(=O)COC(=O)[C@H]1[C@@H](C(N)=O)N(CC(=O)OCC)CCN1CC(=O)OCC`, the “Mean no. of lung colonies” value (B16-F10 [4]) is reported as 37.1, the “Mean no. of lung colonies” value (B16-F10 [5]) is reported as 33.2 and the “Mean no. of lung colonies” value (B16-F10 [6]) is reported as 43.4.

`COC(=O)CN1CCN2CC(=O)NC(=O)[C@@H]2[C@@H]1C(N)=O` was tested, and the “Mean no. of lung colonies” value (B16-F10 [1]) was 56.7, the “Mean no. of lung colonies” value (B16-F10 [2]) was 101.3 and the “Mean no. of lung colonies” value (B16-F10 [3]) was 86.2.
